Values after ≈ are worked out from the molar mass of the structure shown.
Tests used:
MDCK = assay: Minimum inhibitory concentration against influenza A virus, in MDCK cells from dog kidney; assay type: functional; conditions: Canis lupus familiaris
Method in brief: (§1)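 MDCK dog kidney cells infected with influenza A. MIC50 is the lowest concentration giving a 50% drop in virus yield. MTC50 is the lowest concentration toxic to 50% of cells. Selectivity index is MTC50 divided by MIC50, in µg/mL terms. Amantadine hydrochloride served as the reference.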

[1] = […] against African Swine Fever Virus; assay type: functional
Vero [2] = assay: Minimum inhibitory concentration against herpes simplex virus 2, in vero monkey kidney cells; assay type: functional; conditions: Chlorocebus sabaeus
[3] = Minimum toxic concentration against influenza A virus, in MDCK cells from dog kidney; assay type: ADME, cell-based, Canis lupus familiaris; conditions: read-out: MTC50; method in brief: as §1
[4] = Minimum toxic concentration against herpes simplex virus 2, in vero monkey kidney cells; assay type: ADME, cell-based; conditions: chlorocebus sabaeus, read-out: MTC50
Vero [5] = assay: Minimum inhibitory concentration against African swine fever virus, in vero monkey kidney cells; assay type: functional; conditions: Chlorocebus sabaeus
[6] = Minimum toxic concentration against African swine fever virus, in vero monkey kidney cells; assay type: ADME, cell-based; conditions: chlorocebus sabaeus, read-out: MTC50
[7] = Ratio of MIC50 to MTC50 against HSV-2; assay type: functional

Row | SMILES | MIC50 (MDCK) [µg/mL] | Selectivity index [1] | MIC50 (Vero [2]) [µg/mL] | MCC [3] [µg/mL] | MCC [4] [µg/mL] | MIC50 (Vero [5]) [µg/mL] | MCC [6] [µg/mL] | Selectivity index [7]
1 | CC1C2CCC(N)(C2)C1(C)C (stereo not drawn) | 5 (≈ 32.6 µM) | 8 | 25 (≈ 163 µM) | 50 | 200 | 25 (≈ 163 µM) | 200 | 8
2 | C=C1C2CCC(NCC)(C2)C1(C)C (stereo not drawn) | 0.1 (≈ 0.558 µM) | 13 | 100 (≈ 558 µM) | 100 | 400 | 30 (≈ 167 µM) | 400 | 4
3 | Cl.NC12CC3CC(CC(C3)C1)C2 [AMANTADINE HYDROCHLORIDE] | 0.5 |  |  | 300 |  |  |  | 
4 | CC1C2(N)CCC(C2)C1(C)C (stereo not drawn) |  | 10 | 50 (≈ 326 µM) |  | 300 | 30 (≈ 196 µM) | 300 | 6
5 | CCNC12CCC(C1)C(C)C2(C)C (stereo not drawn) | < 10 | 12 | 25 (≈ 138 µM) | 100 | 300 | 25 (≈ 138 µM) | 300 | 12
6 | C=C1C2(NCC)CCC(C2)C1(C)C (stereo not drawn) | 5 (≈ 27.9 µM) | 3 | 300 (≈ 1670 µM) | 200 | 300 | 100 (≈ 558 µM) | 300 | 1
7 | CCNC12CCC(C1)C(C)(C)C2C (stereo not drawn) | 0.1 (≈ 0.552 µM) | 10 | 75 (≈ 414 µM) | 100 | 300 | 30 (≈ 165 µM) | 300 | 4
